Measurements from ChEMBL document CHEMBL1156778, “Synthesis and structure-activity studies of biphenyl analogues of the tuberculosis drug (6S)-2-nitro-6-{[4-(trifluoromethoxy)benzyl]oxy}-6,7-dihydro-5H-imidazo[2,1-b][1,3]oxazine (PA-824)” (J Med Chem, 2010).
In brackets after ≈: the same amount, converted by molar mass.

Key:
[1] = tested on: Mycobacterium tuberculosis; test: Antitubercular activity against Mycobacterium tuberculosis H37Rv in aerobic condition after 7 days by microplate alamar blue assay; type: functional; details: 168 h
Summary of the method: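 M. tuberculosis H37Rv, replicating culture; 8-day microplate assay with Alamar blue added on day 7 to read growth. […] Mean of at least two independent determinations ± SD.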

[2] = tested on: Mycobacterium tuberculosis; test: Antitubercular activity against Mycobacterium tuberculosis H37Rv in anaerobic condition after 7 days by low oxygen recovery assay; type: functional; details: 168 h
Vero = test: Cytotoxicity against african green monkey Vero cells after 72 hrs by MTS assay; type: cell-based; details: Chlorocebus sabaeus
Summary of the method: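 VERO cells (CCL-81), 72 h exposure, tetrazolium dye read-out.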

[3] = tested on: Mycobacterium tuberculosis; test: Antitubercular activity against Mycobacterium tuberculosis H37Rv infected in BALB/c mouse assessed as ratio of lung CFU for compound to lung CFU for PA-824 at 100 mg/kg, po daily for 5 days a week for 3 weeks; type: functional
[4] = tested on: Mycobacterium tuberculosis; test: Antitubercular activity against Mycobacterium tuberculosis H37Rv infected in BALB/c mouse measured per mouse at 100 mg/kg, po daily for 5 days a week for 3 weeks; type: functional

SMILES | MIC [1] [µM] | MIC [2] [µM] | IC50 (Vero) [µM] | fold change (FC) [3] | CFU [4]
O=[N+]([O-])c1cn2c(n1)OC[C@@H](OCc1cccc(-c3cccc(OC(F)(F)F)c3)c1)C2 | 0.4 (≈ 0.174 µg/mL) | 3.5 (≈ 1.52 µg/mL) | > 125 | – | –
O=[N+]([O-])c1cn2c(n1)OC[C@@H](OCc1cccc(-c3cccc(OCCCO)c3)c1)C2 | 0.58 (≈ 0.247 µg/mL) | 2.5 (≈ 1.06 µg/mL) | > 125 | – | –
O=[N+]([O-])c1cn2c(n1)OC[C@@H](OCc1ccccc1-c1ccc3ccccc3c1)C2 | 1.6 (≈ 0.642 µg/mL) | 3.1 (≈ 1.24 µg/mL) | > 125 | – | –
O=[N+]([O-])c1cn2c(n1)OC[C@@H](OCc1cccc(-c3cccc(C(F)(F)F)c3)c1)C2 | 0.34 (≈ 0.143 µg/mL) | 2.9 (≈ 1.22 µg/mL) | > 125 | – | –
Cc1cccc(C)c1-c1ccc(CO[C@@H]2COc3nc([N+](=O)[O-])cn3C2)cc1 | 0.39 (≈ 0.148 µg/mL) | 0.93 (≈ 0.353 µg/mL) | > 125 | – | –
O=[N+]([O-])c1cn2c(n1)OC[C@@H](OCc1ccc(-c3ccc(CO)cc3)cc1)C2 | 0.54 (≈ 0.206 µg/mL) | 3.7 (≈ 1.41 µg/mL) | > 125 | – | –
O=[N+]([O-])c1cn2c(n1)OC[C@@H](OCc1cccc(-c3ccc(OCCCO)cc3)c1)C2 | 0.36 (≈ 0.153 µg/mL) | 1.5 (≈ 0.638 µg/mL) | > 125 | – | –
NC(=O)c1cccc(-c2ccc(CO[C@@H]3COc4nc([N+](=O)[O-])cn4C3)cc2)c1 | 2.8 (≈ 1.1 µg/mL) | 6.7 (≈ 2.64 µg/mL) | > 125 | – | –
CSc1cccc(-c2ccccc2CO[C@@H]2COc3nc([N+](=O)[O-])cn3C2)c1 | 0.81 (≈ 0.322 µg/mL) | 3.2 (≈ 1.27 µg/mL) | > 125 | – | –
CS(=O)(=O)c1ccc(-c2ccc(CO[C@@H]3COc4nc([N+](=O)[O-])cn4C3)cc2)cc1 | 0.67 (≈ 0.288 µg/mL) | 14 (≈ 6.01 µg/mL) | > 125 | – | –
Nc1ccc(-c2ccc(CO[C@@H]3COc4nc([N+](=O)[O-])cn4C3)cc2)cc1 | 0.49 (≈ 0.18 µg/mL) | 1.9 (≈ 0.696 µg/mL) | > 125 | – | –
O=[N+]([O-])c1cn2c(n1)OC[C@@H](OCc1ccccc1-c1cccc(OC(F)(F)F)c1)C2 | 1.9 (≈ 0.827 µg/mL) | 6.3 (≈ 2.74 µg/mL) | > 125 | – | –
N#Cc1ccc(-c2ccccc2CO[C@@H]2COc3nc([N+](=O)[O-])cn3C2)cc1 | 8.4 (≈ 3.16 µg/mL) | 19 (≈ 7.15 µg/mL) | > 125 | – | –
O=[N+]([O-])c1cn2c(n1)OC[C@@H](OCc1ccccc1-c1ccccc1OC(F)(F)F)C2 | 1.2 (≈ 0.522 µg/mL) | 6.2 (≈ 2.7 µg/mL) | > 125 | – | –
O=[N+]([O-])c1cn2c(n1)OC[C@@H](OCc1ccc(-c3ccc(OCCCO)cc3)cc1)C2 | 0.6 (≈ 0.255 µg/mL) | 2.2 (≈ 0.936 µg/mL) | > 125 | – | –
O=[N+]([O-])c1cn2c(n1)OC[C@@H](OCc1ccccc1-c1ccc(F)cc1)C2 | 1.2 (≈ 0.443 µg/mL) | 3.4 (≈ 1.26 µg/mL) | > 125 | – | –
COc1cccc(OC)c1-c1ccc(CO[C@@H]2COc3nc([N+](=O)[O-])cn3C2)cc1 | 0.31 (≈ 0.128 µg/mL) | 1 (≈ 0.411 µg/mL) | > 125 | – | –
O=[N+]([O-])c1cn2c(n1)OC[C@@H](OCc1cccc(-c3ccc(O)cc3)c1)C2 | 0.54 (≈ 0.198 µg/mL) | 5.8 (≈ 2.13 µg/mL) | > 125 | – | –
COc1cc(OC)cc(-c2ccc(CO[C@@H]3COc4nc([N+](=O)[O-])cn4C3)cc2)c1 | 0.28 (≈ 0.115 µg/mL) | 0.79 (≈ 0.325 µg/mL) | > 125 | – | –
CC(=O)c1ccc(-c2ccccc2CO[C@@H]2COc3nc([N+](=O)[O-])cn3C2)cc1 | 17 (≈ 6.69 µg/mL) | 36 (≈ 14.2 µg/mL) | > 125 | – | –
O=[N+]([O-])c1cn2c(n1)OC[C@@H](OCc1cccc(-c3ccccc3OC(F)(F)F)c1)C2 | 0.46 (≈ 0.2 µg/mL) | 3.3 (≈ 1.44 µg/mL) | > 125 | – | –
O=[N+]([O-])c1cn2c(n1)OC[C@@H](OCc1cccc(-c3cccc(O)c3)c1)C2 | 0.3 (≈ 0.11 µg/mL) | 3.7 (≈ 1.36 µg/mL) | > 125 | – | –

SMILES | MIC [1] [µM] | MIC [2] [µM] | IC50 (Vero) [µM] | fold change (FC) [3] | CFU [4]
CN(C)CCOc1cccc(-c2ccc(CO[C@@H]3COc4nc([N+](=O)[O-])cn4C3)cc2)c1 | 1.5 (≈ 0.658 µg/mL) | 18 (≈ 7.89 µg/mL) | > 125 | – | –
Cc1cc(-c2ccc(CO[C@@H]3COc4nc([N+](=O)[O-])cn4C3)cc2)cc(C)c1O | 0.3 (≈ 0.119 µg/mL) | 1.5 (≈ 0.593 µg/mL) | > 125 | – | –
O=[N+]([O-])c1cn2c(n1)OC[C@@H](OCc1ccccc1-c1cccc(F)c1)C2 | 0.62 (≈ 0.229 µg/mL) | 3 (≈ 1.11 µg/mL) | > 125 | – | –
COc1ccc(-c2ccccc2CO[C@@H]2COc3nc([N+](=O)[O-])cn3C2)cc1F | 1.8 (≈ 0.719 µg/mL) | 3.8 (≈ 1.52 µg/mL) | > 125 | – | –
NC(=O)c1ccc(-c2ccc(CO[C@@H]3COc4nc([N+](=O)[O-])cn4C3)cc2)cc1 | 2.1 (≈ 0.828 µg/mL) | 15 (≈ 5.92 µg/mL) | > 125 | – | –
O=[N+]([O-])c1cn2c(n1)OC[C@@H](OCc1ccccc1-c1ccc(OC(F)(F)F)cc1)C2 | 2.3 (≈ 1 µg/mL) | 4.3 (≈ 1.87 µg/mL) | > 125 | – | –
O=[N+]([O-])c1cn2c(n1)OC[C@@H](OCc1ccc(-c3ccc(O)cc3)cc1)C2 | 0.64 (≈ 0.235 µg/mL) | 4.3 (≈ 1.58 µg/mL) | > 125 | – | –
O=[N+]([O-])c1cn2c(n1)OC[C@@H](OCc1ccc(-c3ccc(OC(F)(F)F)cc3)cc1)C2 | 0.035 (≈ 0.0152 µg/mL) | 1.3 (≈ 0.566 µg/mL) | > 125 | >205 | <2
O=[N+]([O-])c1cn2c(n1)OC[C@@H](OCc1cccc(-c3ccc(OCCCN4CCOCC4)cc3)c1)C2 | 0.69 (≈ 0.341 µg/mL) | 11 (≈ 5.44 µg/mL) | > 125 | – | –
O=[N+]([O-])c1cccc(-c2ccc(CO[C@@H]3COc4nc([N+](=O)[O-])cn4C3)cc2)c1 | 0.13 (≈ 0.0515 µg/mL) | 0.76 (≈ 0.301 µg/mL) | > 125 | – | –
CSc1ccc(-c2ccccc2CO[C@@H]2COc3nc([N+](=O)[O-])cn3C2)cc1 | 1.3 (≈ 0.517 µg/mL) | 3.4 (≈ 1.35 µg/mL) | > 125 | – | –
COc1cccc(-c2ccc(CO[C@@H]3COc4nc([N+](=O)[O-])cn4C3)cc2)c1 | 0.27 (≈ 0.103 µg/mL) | 1.9 (≈ 0.725 µg/mL) | > 125 | – | –
O=[N+]([O-])c1cn2c(n1)OC[C@@H](OCc1ccc(-c3cccc(OCCCO)c3)cc1)C2 | 0.18 (≈ 0.0766 µg/mL) | 3.2 (≈ 1.36 µg/mL) | > 125 | – | –
N#Cc1cccc(-c2ccccc2CO[C@@H]2COc3nc([N+](=O)[O-])cn3C2)c1 | 0.8 (≈ 0.301 µg/mL) | 8.2 (≈ 3.09 µg/mL) | > 125 | – | –
O=Cc1ccc(-c2ccc(CO[C@@H]3COc4nc([N+](=O)[O-])cn4C3)cc2)cc1 | 0.2 (≈ 0.0759 µg/mL) | 1 (≈ 0.379 µg/mL) | > 125 | – | –
O=[N+]([O-])c1cn2c(n1)OC[C@@H](OCc1ccccc1-c1ccccc1)C2 | 0.64 (≈ 0.225 µg/mL) | 2.5 (≈ 0.878 µg/mL) | > 125 | – | –
COc1ccc(-c2cccc(CO[C@@H]3COc4nc([N+](=O)[O-])cn4C3)c2)cc1F | 0.19 (≈ 0.0759 µg/mL) | 2.2 (≈ 0.879 µg/mL) | > 125 | – | –
O=[N+]([O-])c1cn2c(n1)OC[C@@H](OCc1ccc(-c3cccc(-c4ccccc4)c3)cc1)C2 | 0.31 (≈ 0.133 µg/mL) | 0.88 (≈ 0.376 µg/mL) | > 125 | – | –
CC(=O)c1ccc(-c2cccc(CO[C@@H]3COc4nc([N+](=O)[O-])cn4C3)c2)cc1 | 0.3 (≈ 0.118 µg/mL) | 1.9 (≈ 0.747 µg/mL) | > 125 | – | –
COc1cc(C)c(-c2ccc(CO[C@@H]3COc4nc([N+](=O)[O-])cn4C3)cc2)c(C)c1 | 0.58 (≈ 0.237 µg/mL) | 0.94 (≈ 0.385 µg/mL) | > 125 | – | –
O=[N+]([O-])c1cn2c(n1)OC[C@@H](OCc1ccc(-c3ccc(OCCO)cc3)cc1)C2 | 0.55 (≈ 0.226 µg/mL) | 3.3 (≈ 1.36 µg/mL) | > 125 | – | –
O=[N+]([O-])c1cn2c(n1)OC[C@@H](OCc1cccc(-c3cccc(OCCCN4CCOCC4)c3)c1)C2 | 1.4 (≈ 0.692 µg/mL) | 11 (≈ 5.44 µg/mL) | > 125 | – | –
